Screening results as filed in PubChem BioAssay.
CHOP UPR activ: activators of apoptotic CHOP UPR arm, primary screen, cell-based, CHO-CHOP luciferase reporter, luminescence, uHTS | UPR activation; percent of tunicamycin response over DMSO baseline | activation, % at 10 µM | 330,000 tested, 0.34% active;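 active means at 10 µM dose, activation of 40% or more, normalized to positive control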;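 further: 100% = tunicamycin at 10 µg/mL and 0% = DMSO alone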
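Evaluation: % reporter activation, DMSO baseline versus tunicamycin full activation; System: CHO-CHOP luciferase reporter cell line; Input: 500 cells/well; Incubation: 6 h compound treatment, 37 °C; Measured by: Steady-Glo luciferase luminescence; Dosing: one dose, 10 µM in 0.5% DMSO; Buffer or medium: F12 medium, 10% FBS; Benchmarks: positive tunicamycin 10 µg/mL, negative DMSO alone.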
TbMetRS inhib: T. brucei MetRS inhibitors, primary screen, biochemical, luminescence; methionyl-tRNA synthetase (Trypanosoma brucei brucei); purified T. brucei MetRS, ATP depletion, Kinase-Glo luminescence; inhibition, % at 11.9 µM; 360,000 tested, 0.4% active;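 active means inhibition above a per-plate cutoff of the control wells' mean inhibition plus 3 SD, cut at about 5.5% in these data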;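 further: 0% = DMSO wells median and 100% = median of wells with control inhibitor compound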
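Measured by: Kinase-Glo luciferase luminescence reporting remaining unconsumed ATP. Material: purified T. brucei MetRS enzyme. Doses: 11.9 µM compound single dose, 0.9% DMSO. Medium: HEPES buffer containing pyrophosphatase, BSA, spermine, DTT. Times: 15 min preincubation, 2 h reaction, all 25 °C. Reagent: methionine, ATP and bulk E. coli tRNA.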
CHOP inhibitor: inhibitors of CHOP promoter induction, primary screen, cell-based, unfolded protein response, luciferase reporter; inhibition, % at 10 µM; CHO-K1 CHOP-promoter luciferase, tunicamycin-induced, 15-18 h; 220,000 tested, 3.8% active;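 active means compounds that reduced the stress-induced luciferase reporter signal by more than about 70% of percent inhibition, limit read from the data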;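 further: 0% = tunicamycin plus vehicle and 100% = wells without tunicamycin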
V-ATPase pH: regulators of yeast V-ATPase proton pumping, primary screen, pHLuorin cytosolic pH fluorescence. response, % at 10 µM. S. cerevisiae. 350,000 tested, 0.37% active; in the data active means response mostly above about 7.3%, no sharp cut-off; inactive means mostly below about 5.4%; further: actives read high
XBP1 UPR activ: activators of adaptive XBP1 UPR arm, primary screen, cell-based, CHO-XBP1 luciferase reporter, luminescence, uHTS. 330,000 tested, 0.33% active. activation, % at 20 µM. IRE1-XBP1 UPR activation; percent of tunicamycin response, DMSO as zero;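 active means versus positive control, 20 µM dose yields 30% or more activation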;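 further: 100% = tunicamycin at 10 µg/mL and 0% = DMSO only wells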
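Signal: luciferase luminescence; Assay system: CHO-XBP1 luciferase reporter cells; Amount: one thousand reporter cells per well; Dosing: 20 µM single concentration, DMSO 1%; Benchmarks: high control tunicamycin 10 µg/mL final, low control DMSO vehicle only; Schedule: 6 h compound exposure at 37 °C, 5% CO2; Evaluation: percent activation relative to tunicamycin reference.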
UPR XBP1 confirm: IRE1-XBP1 UPR arm activators, confirmation, cell-based, CHO-XBP1 luciferase reporter, luminescence, single concentration | shares compounds with XBP1 UPR activ | activation, % at 20 µM | 1,000 tested, 63% active;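 active means reporter signal at least 30% of the positive control's activation in two or more of four replicate wells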;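 further: plate controls were DMSO negative control for no effect and tunicamycin 10 µg/mL positive control for full effect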
Numbers without * were called inactive; · = not tested or not shown. Many of the other results were omitted from the sample, so hits are more common in it than they were.

SMILES	CHOP UPR activ	TbMetRS inhib	CHOP inhibitor	V-ATPase pH	XBP1 UPR activ	UPR XBP1 confirm
COC(=O)c1ccccc1NC(=O)c1cc(-c2cccs2)on1	20.1	-1.0	74.8*	-1.3	32.1*	3.5
CCOC(=S)SCC(=O)Nc1nc(-c2ccc(Br)cc2)cs1	4.1	0.5	81.7*	0.0	93.0*	164.1*
O=C(Nc1ccccc1)c1ccccc1C(=O)N1CCCCC1	1.1	-0.2	25.5	-1.8	-2.4	·
CCOc1ccc2nc(SCC(=O)NC3CC3)sc2c1	2.3	-0.4	·	-3.6	-0.7	·
COc1ccc(CCNC(=O)/C(C#N)=C2\N=C(NC(=O)c3ccco3)c3ccccc32)cc1	10.7	0.2	-21.5	-0.4	33.0*	24.1
C=CCn1c(=O)c(C(=O)Nc2ccccc2C)c(O)c2ccccc21	4.3	-1.6	·	3.2	1.5	·
COC(=O)c1ccc(N2CCN(C)CC2)c(NC(=O)c2ccc(-c3ccc(Cl)cc3)o2)c1	10.5	0.6	·	-0.9	44.6*	7.4
COc1ccc(CCNC(=O)C/C(C)=N/NC(=O)COc2ccc(C)cc2Br)cc1OC	0.7	0.2	·	-1.0	-2.8	·
CCCCCC1CCC(c2ccc(/C(N)=N/O)cc2)CC1 (stereo not drawn)	2.1	-0.7	17.9	0.7	31.6*	2.9
Oc1ccc(-c2nc(-c3ccc(F)cc3)c(-c3ccncc3)[nH]2)cc1	5.8	-0.9	-10.7	-1.2	-4.6	·
S=C1Nc2ccccc2CS1	·	-0.6	·	0.8	·	·
CC1CN(S(=O)(=O)c2cccc(C(=O)NCC(c3cccs3)N3CCOCC3)c2)CC(C)O1 (stereo not drawn)	·	-0.4	·	3.1	·	·
C[C@@H]1CN([C@H](C)CO)C(=O)CCCn2nncc2CO[C@H]1CN(C)Cc1cccc2c1OCCCO2	·	-2.0	·	1.9	·	·
Cc1ccc(NC(=O)c2nc[nH]c2C(=O)NCCCNC(=O)c2[nH]cnc2C(=O)Nc2ccc(C)cc2)cc1	3.5	-0.2	·	-0.4	61.1*	34.2*
COc1cc(NC(=O)c2ccc([N+](=O)[O-])cc2)ccc1NC(=O)C(C)C	-0.1	-0.5	-2.3	-0.7	-2.4	·
Cc1c(C(=O)Nc2nccs2)oc2ccc(Br)cc12	16.7	-0.3	·	-16.4	48.1*	79.0*
COc1cc2[nH]c(=S)n(Cc3ccc(C)cc3)c(=O)c2cc1OC	-0.7	-0.2	11.4	0.8	-0.1	·
COc1ccc(C2CC(c3c(-c4ccccc4)c4cc(Cl)ccc4[nH]c3=O)=NN2S(C)(=O)=O)cc1 (stereo not drawn)	-0.6	1.1	70.0	0.1	49.9*	139.9*
Cc1cc(=O)[nH]c(N/N=C/c2c(C)nn(-c3ccccc3)c2C)n1	1.9	-1.1	6.4	-2.4	3.6	·
CCOC(=O)c1nnc(-c2ccccc2)nc1Sc1c(Cl)cccc1Cl	26.0	-0.1	13.6	-2.5	47.3*	96.7*
O=C(O)/C(=C\c1ccc(Br)cc1)c1ccc(S(=O)(=O)N2CCCCC2)s1	3.4	-0.2	15.7	-1.0	2.2	·
COc1ccc2[nH]c3c(c2c1)CCN1C(=O)C(CC(=O)NC/C=C(\C)CCC=C(C)C)C[C@H](C(=O)N(C(C)C)C(C)C)[C@@]31C (stereo partly drawn)	5.4	-0.6	·	-3.0	32.6*	45.6*
CCOc1cc(CNC(C)(C)CO)cc(Br)c1OCc1ccc(Cl)cc1Cl	2.6	-1.4	92.4*	-3.7	83.0*	100.3*
Cc1ccc(CN2C(=O)C(=O)c3cc(C)ccc32)cc1	4.1	-0.1	·	-1.1	35.1*	29.1*
COc1ccc([N+](=O)[O-])cc1COc1ccc2c(-c3ccccc3)cc(=O)oc2c1	5.8	-1.0	17.7	-2.9	47.5*	142.6*
SMILES	CHOP UPR activ	TbMetRS inhib	CHOP inhibitor	V-ATPase pH	XBP1 UPR activ	UPR XBP1 confirm
C/C(=N/Nc1cc(-c2ccccc2)nc(-c2ccccc2)n1)c1ccc(O)cc1	3.7	0.3	74.8*	4.2	67.8*	57.5*
COc1ccc(C(C)(NC(C)=O)c2nc(-c3cccc4cccnc34)cs2)cc1 (stereo not drawn)	·	-0.2	·	·	·	·
CCOC(=O)c1nnc(-c2ccc(C)cc2)nc1Oc1ccc(Cl)cc1Cl	31.0	-0.3	65.3	6.2	93.8*	123.7*
C=CCN1C(=O)C2(NNc3ccccc3O2)c2ccccc21 (stereo not drawn)	1.0	-1.3	-20.6	0.1	0.1	·
COc1ccc(NC(=O)CC2C(=O)N(c3ccc(OC)cc3)C(=S)N2NC(=O)c2cccc(F)c2)cc1 (stereo not drawn)	1.4	0.7	8.9	0.8	-2.7	·
CC1=C(C(=O)OCc2ccccc2)C(c2ccc([N+](=O)[O-])cc2)NC(=O)N1CCCC(=O)O (stereo not drawn)	1.3	-0.2	·	-4.6	52.9*	-1.0
COc1ccc(Cc2nc(-c3ccc(Cl)cc3)no2)cc1	2.7	-0.8	54.6	-1.6	2.4	·
Cn1cc(Cc2ccc(C(=O)N3CCOCC3)cn2)c2ccccc21	·	0.2	·	·	·	·
COc1cccc(C(=O)OC(C)C(=O)NCC2CCCCC2)c1 (stereo not drawn)	-0.5	-0.3	·	-1.9	-2.5	·
FC(F)(F)c1cc(CCN2CCNC[C@@H]2Cc2ccccc2)cc(C(F)(F)F)c1	1.7	-0.2	·	1.4	36.7*	17.8
CCOC(=O)c1nnc(-c2ccc(C)cc2)nc1Sc1ccc(Cl)cc1	22.2	-0.3	64.4	1.1	47.2*	18.7
Cc1ccc(NCCC(=O)c2ccc(Br)cc2)cc1	-1.1	-0.8	-26.1	1.2	-0.1	·
CCNC(=O)/C(C#N)=C/c1c(N2CCN(c3ccccc3)CC2)nc2c(C)cccn2c1=O	2.9	-1.3	·	0.9	2.5	·
CCOC(=O)c1nnc(-c2ccc(C)cc2)nc1Oc1ccccc1Cl	9.1	-0.4	77.9*	-1.0	37.0*	48.6*
COCC1CCN(C(=O)C2CCN(c3nc(-c4ccccc4)nc4c3CCC4)CC2)C1 (stereo not drawn)	-0.8	-0.5	·	-4.0	-5.8	·
COc1ccc(NC(=O)CN(C)S(=O)(=O)c2ccc(Cl)cc2)cc1Cl	1.4	-0.1	16.1	·	-1.3	·
CS(=O)(=O)N(CC(=O)Nc1ccccc1)Cc1ccc(Cl)cc1	1.0	0.7	30.6	2.9	1.1	·
